Measured values from paper PMC5956897 (Journal of inorganic biochemistry, 2018).

Tests used:
MDA-MB-231 cells [1] = experiment: Intracellular ROS detection with DCFH2-DA by flow cytometry; type: cell-based
Method in brief: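 Cells were seeded at 2.0 × 10⁵ per well and incubated overnight. They were treated for 2 h with test compound (50 μM) in phenol-red-free EMEM with 0.1% DMSO; the H₂O₂ control in PBS ran for 10 min. After PBS washes, cells took up DCFH₂-DA (30 μM) in warm PBS. They were detached with trypsin/EDTA, held on ice, and read by flow cytometry (488 nm excitation, 530/30 nm) within 1 h. n=3, mean ± SDM.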

MDA-MB-231 cells [2] = experiment: Cell cycle analysis; type: cell-based; conditions: MDA-MB-231, 10 μM, 12 h
MEL cells = experiment: Spectrophotometric hemoglobin quantitation in induced MEL cells; type: cell-based, murine

Structure (SMILES) | ROS/RNS levels (DCF fluorescence) compared to untreated control (MDA-MB-231 cells [1]; MDA-MB-231, 50 μM, 2 h) | G0/1 accumulation (cell cycle arrest) (MDA-MB-231 cells [2]) | effect on hemoglobin production (MEL cells; 0.5 μM or 5 μM, 72 h, without SA) | decrease in intracellular hemoglobin concentrations (MEL cells; 72 h, without SA, statistically significant) | change in intracellular Hb concentrations (MEL cells; with succinylacetone (SA, 1 mM), normalized data) | DCF response compared to untreated control (MDA-MB-231 cells [1]; MDA-MB-231, positive control in PBS, 10 min)
O=C(N/N=C/c1ccccc1O)c1ccncc1 [SIH, salicyl isonicotinoyl hydrazone] | significant decrease of DCF fluorescence | arrest at the G1/S interface | did not have major effects on hemoglobin production | less than 20% | did not result in statistically significant changes | 
OO [H2O2, Hydrogen peroxide] |  |  |  |  |  | an order of magnitude higher than that of the untreated control
